# Laboratory results taken from ChEMBL document CHEMBL4304768, “Modifications at Arg and Ile Give Neurotensin(8-13) Derivatives with High Stability and Retained NTS1 Receptor Affinity” (ACS Med Chem Lett, 2019).
# Experiments:
# [1] = Stability in human plasma assessed as percentage intact peptide at 100 uM incubated for 10 mins by LC-HRMS analysis; assay type: ADME, cell-free; conditions: read-out: Stability
# Outline: (§1)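 Peptides at 100 μM initial concentration in human plasma/PBS (1:2 v/v), incubated at 37 °C for up to 48 h (sampled at 10 min, 30 min, 1, 2, 6, 24, 48 h); intact peptide and fragments analysed by LC-HRMS. Values are means ± SEM from three independent experiments.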
# [2] = Stability in human plasma assessed as percentage intact peptide at 100 uM incubated for 1 hr by LC-HRMS analysis; assay type: ADME, cell-free; conditions: read-out: Stability; outline: as §1
# [3] = Stability in human plasma assessed as percentage intact peptide at 100 uM incubated for 24 hrs by LC-HRMS analysis; assay type: ADME, cell-free; conditions: read-out: Stability; outline: as §1
# [4] = Stability in human plasma assessed as percentage intact peptide at 100 uM incubated for 48 hrs by LC-HRMS analysis; assay type: ADME, cell-free; conditions: read-out: Stability; outline: as §1
# [5] = Stability in human plasma assessed as half life at 100 uM by LC-HRMS analysis; assay type: ADME, cell-free; outline: as §1
# [6] = Stability in human plasma assessed as percentage intact peptide at 100 uM incubated for 30 mins by LC-HRMS analysis; assay type: ADME, cell-free; conditions: read-out: Stability; outline: as §1
# [7] = Stability in human plasma assessed as percentage intact peptide at 100 uM incubated for 2 hrs by LC-HRMS analysis; assay type: ADME, cell-free; conditions: read-out: Stability; outline: as §1
# [8] = molecular target: Neurotensin receptor type 1 (Homo sapiens, UniProt P30989); assay: Displacement of [3H]UR-MK300 from human NSTR1 in HT-29 cells incubated for 2 hrs by liquid scintillation counter; assay type: cell-based
# Chain of Neurotensin receptor type 1 (P30989 whole entry): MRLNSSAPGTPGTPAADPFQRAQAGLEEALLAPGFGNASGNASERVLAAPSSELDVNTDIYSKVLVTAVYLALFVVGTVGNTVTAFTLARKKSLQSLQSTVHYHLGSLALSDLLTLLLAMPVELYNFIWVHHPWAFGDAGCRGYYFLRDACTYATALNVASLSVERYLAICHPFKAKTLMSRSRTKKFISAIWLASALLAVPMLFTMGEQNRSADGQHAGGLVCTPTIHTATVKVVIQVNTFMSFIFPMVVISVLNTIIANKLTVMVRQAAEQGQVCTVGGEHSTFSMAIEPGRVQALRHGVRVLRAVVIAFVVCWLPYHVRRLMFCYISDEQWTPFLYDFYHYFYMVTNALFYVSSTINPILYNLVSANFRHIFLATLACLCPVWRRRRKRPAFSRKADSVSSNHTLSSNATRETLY
# [9] = Stability in human plasma assessed as percentage intact peptide at 100 uM incubated for 6 hrs by LC-HRMS analysis; assay type: ADME, cell-free; conditions: read-out: Stability; outline: as §1
"remaining at 10 min, 100 µM [1] [%]","remaining at 1 h, 100 µM [2] [%]","remaining at 24 h, 100 µM [3] [%]","remaining at 48 h, 100 µM [4] [%]",half-life at 100 µM [5] [h],"remaining at 0.5 h, 100 µM [6] [%]","remaining at 2 h, 100 µM [7] [%]",Ki [8] [nM],"remaining at 6 h, 100 µM [9] [%]",Structure (SMILES)
23.1,< 1,< 1,< 1,< 0.0833,,,,,CC[C@H](C)[C@H](NC(=O)[C@H](Cc1ccc(O)cc1)NC(=O)[C@@H]1CCCN1C(=O)[C@H](CCCNC(=N)N)NC(=O)[C@@H](N)CCCNC(=N)N)C(=O)N[C@@H](CC(C)C)C(=O)O
2.6,< 1,,,,< 1,< 1,,,CC[C@H](C)[C@@H](C(=O)N[C@@H](CC(C)C)C(=O)O)N(C)C(=O)[C@H](Cc1ccc(O)cc1)NC(=O)[C@@H]1CCCN1C(=O)[C@H](CCCNC(=N)N)NC(=O)[C@@H](N)CCCNC(=N)N
22.9,< 1,,,,< 1,< 1,,,CC[C@H](C)[C@H](NC(=O)[C@H](Cc1ccc(O)cc1)N(C)C(=O)[C@@H]1CCCN1C(=O)[C@H](CCCNC(=N)N)NC(=O)[C@@H](N)CCCNC(=N)N)C(=O)N[C@@H](CC(C)C)C(=O)O
39.9,< 1,,,,< 1,< 1,,,CC[C@H](C)[C@H](NC(=O)[C@H](Cc1ccc(O)cc1)NC(=O)[C@@H]1CCCN1C(=O)[C@H](CCCNC(=N)N)NC(=O)[C@@H](N)CCCNC(=N)N)C(=O)N(C)[C@@H](CC(C)C)C(=O)O
> 99,83.7,,,,93.6,66.4,,,CC[C@H](C)[C@H](NC(=O)[C@H](Cc1ccc(O)cc1)NC(=O)[C@@H]1CCCN1C(=O)[C@H](CCCNC(=N)N)N(C)C(=O)[C@@H](N)CCCNC(=N)N)C(=O)N[C@@H](CC(C)C)C(=O)O
,> 99,> 99,92.5,,,,18,> 99,CCC(=O)N[C@@H](CCCNC(=N)N)C(=O)N[C@@H](CCCNC(=N)N)C(=O)N1CCC[C@H]1C(=O)N[C@@H](Cc1ccc(O)cc1)C(=O)N[C@H](C(=O)N[C@@H](CC(C)C)C(=O)O)C(C)(C)C

# The remaining lines, values behind:
Structure (SMILES),"remaining at 10 min, 100 µM [1] [%]","remaining at 1 h, 100 µM [2] [%]","remaining at 24 h, 100 µM [3] [%]","remaining at 48 h, 100 µM [4] [%]",half-life at 100 µM [5] [h],"remaining at 0.5 h, 100 µM [6] [%]","remaining at 2 h, 100 µM [7] [%]",Ki [8] [nM],"remaining at 6 h, 100 µM [9] [%]"
CC(C)C[C@H](NC(=O)[C@@H](NC(=O)[C@H](Cc1ccc(O)cc1)NC(=O)[C@@H]1CCCN1C(=O)[C@H](CCCNC(=N)N)NC(=O)[C@@H](N)CCCNC(=N)N)C(C)(C)C)C(=O)O.O=C(O)C(F)(F)F.O=C(O)C(F)(F)F.O=C(O)C(F)(F)F,10.8,< 1,< 1,< 1,< 0.0833,,,,
CC(C)C[C@H](NC(=O)[C@@H](NC(=O)[C@H](Cc1ccc(O)cc1)NC(=O)[C@@H]1CCCN1C(=O)[C@H](CCCNC(=N)N)N(C)C(=O)[C@@H](N)CCCNC(=N)N)C(C)(C)C)C(=O)O.O=C(O)C(F)(F)F.O=C(O)C(F)(F)F.O=C(O)C(F)(F)F,,> 99,> 99,> 99,> 48,,,1.6,> 99
CCC(=O)N[C@@H](CCCNC(=N)N)C(=O)N[C@@H](CCCNC(=N)N)C(=O)N1CCC[C@H]1C(=O)N[C@@H](Cc1ccc(O)cc1)C(=O)N[C@H](C(=O)N[C@@H](CC(C)C)C(=O)O)[C@@H](C)CC.O=C(O)C(F)(F)F.O=C(O)C(F)(F)F,> 99,71.8,,,1 to 2,84,,,
CN[C@@H](CCCNC(=N)N)C(=O)N[C@@H](CCCNC(=N)N)C(=O)N1CCC[C@H]1C(=O)N[C@@H](Cc1ccc(O)cc1)C(=O)N[C@H](C(=O)N[C@@H](CC(C)C)C(=O)O)C(C)(C)C.O=C(O)C(F)(F)F.O=C(O)C(F)(F)F.O=C(O)C(F)(F)F,,> 99,98.3,86.8,> 48,,,0.88,> 99
CC[C@H](C)[C@H](NC(=O)[C@H](Cc1ccc(O)cc1)NC(=O)[C@@H]1CCCN1C(=O)[C@H](CCCNC(=N)N)NC(=O)[C@H](CCCNC(=N)N)NC)C(=O)N[C@@H](CC(C)C)C(=O)O.O=C(O)C(F)(F)F.O=C(O)C(F)(F)F.O=C(O)C(F)(F)F,92.1,79.7,,,< 5,88.2,70.8,0.223,
